# Experimental data pooled from the literature.
# Compare with care: the assays were run in different laboratories.
# Target: Inhibitor of nuclear factor kappa-B kinase subunit alpha (CHUK, Homo sapiens, UniProt O15111)
# Residues used in one study (O15111 1-745): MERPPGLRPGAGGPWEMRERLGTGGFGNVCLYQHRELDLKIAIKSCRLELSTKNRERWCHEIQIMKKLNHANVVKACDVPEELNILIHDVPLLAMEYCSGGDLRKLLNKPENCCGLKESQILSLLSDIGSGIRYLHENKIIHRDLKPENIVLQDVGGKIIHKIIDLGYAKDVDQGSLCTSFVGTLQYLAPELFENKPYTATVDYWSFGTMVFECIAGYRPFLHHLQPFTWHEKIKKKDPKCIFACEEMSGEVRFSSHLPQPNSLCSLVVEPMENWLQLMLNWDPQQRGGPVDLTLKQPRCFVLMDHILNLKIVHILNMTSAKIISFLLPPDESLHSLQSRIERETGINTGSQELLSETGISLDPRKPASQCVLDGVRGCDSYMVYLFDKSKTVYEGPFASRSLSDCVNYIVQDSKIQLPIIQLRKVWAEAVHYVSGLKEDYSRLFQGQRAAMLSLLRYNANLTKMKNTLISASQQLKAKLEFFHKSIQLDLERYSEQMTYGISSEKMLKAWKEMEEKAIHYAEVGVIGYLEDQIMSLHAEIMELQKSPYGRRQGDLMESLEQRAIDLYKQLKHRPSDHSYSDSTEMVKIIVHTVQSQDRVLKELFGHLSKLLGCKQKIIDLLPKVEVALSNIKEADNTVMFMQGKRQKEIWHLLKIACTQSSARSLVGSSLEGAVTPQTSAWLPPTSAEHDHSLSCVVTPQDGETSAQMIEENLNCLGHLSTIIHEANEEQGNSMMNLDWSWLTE
Structure (SMILES),effect on,action,technique,concentration,quantity,value
CC/C(=N\NC(=O)NCc1cccc(O)c1)c1ccc(O)c(C)c1O,enzyme activity,inhibitor,,0.1 µM,inhibition,0.7%
CNC(=O)c1cc(Oc2ccc(NC(=O)Nc3ccc(Cl)c(C(F)(F)F)c3)cc2)ccn1,enzyme activity,inhibitor,,0.3 µM,inhibition,-10%
O=C(Nc1cnn(-c2csc(C(=O)NC3COC3)c2)c1)Nc1c(F)cccc1Cl,enzyme activity,inhibitor,,5 µM,remaining activity,108%
CNCc1ccc(-c2cc(-c3nc(-c4ccc(S(=O)(=O)C(C)C)cc4)cnc3N)on2)cc1,enzyme activity,inhibitor,,2 µM,inhibition,36%
CSc1nc(C)c(-c2ccnc(Nc3ccc(N4CCOCC4)cc3)c2)[nH]1,enzyme activity,inhibitor,,10 µM,inhibition,48.8%
Cc1c(C(=O)O)cc(-c2ccc(C3CCNCC3)cc2)c2ccc(-c3ccc(C(F)(F)F)cc3)cc12,cell-free assay,,competition with immobilised ligand,1 µM,remaining binding,98%
Cc1cc(NC(=O)c2cccc3cc(-c4cccc5[nH]nc(N)c45)ccc23)ccc1F,enzyme activity,inhibitor,,0.1 µM,activity vs control,127%
Cc1ccc(C(=O)Nc2ccc(CN3CCN(C)CC3)c(C(F)(F)F)c2)cc1C#Cc1cnc2cccnn12,enzyme activity,inhibitor,,23.5 nM,remaining activity,19%
CCN(CC)c1ccc(C2=NNC(=O)CC2C)cc1[N+](=O)[O-] (stereo not drawn),enzyme activity,inhibitor,,10 µM,remaining activity,109%
CN(C)C(=O)Cn1cc(-c2nc(C3(c4ccc(-c5cnc(N)nc5)cc4)CC3)no2)cn1,cell-free assay,,competition with immobilised ligand,1 µM,remaining binding,100%
Cc1ccc(NC(=O)c2ccc(CN3CCN(C)CC3)cc2)cc1Nc1nc(-c2cccnc2)cs1,cell-free assay,,,0.5 µM,remaining signal,96.2%
CN(C)c1ncnc(-c2ccc3nc(Nc4cc(CN5CCN(C(=O)CC(F)(F)F)CC5)ccn4)[nH]c3c2)c1Cl,cell-free assay,,competition with immobilised ligand,1 µM,remaining binding,69%
O=C(Nc1nccs1)C(c1cc(F)ccc1O)N1Cc2ccccc2C1=O (stereo not drawn),enzyme activity,inhibitor,,1 µM,inhibition,16%
CCN(CC)CCNC(=O)c1c(C)[nH]c(/C=C2\C(=O)Nc3ccc(F)cc32)c1C,enzyme activity,inhibitor,,10 µM,inhibition,52%
CC(=O)N1CCC(c2ccc(C(=O)NC3=NCCN3)cc2C(F)(F)F)CC1,cell-free assay,,competition with immobilised ligand,1 µM,remaining binding,90%
N#CCCc1ccc2c(c1)-c1[nH]c3ccc([N+](=O)[O-])cc3c1CC(=O)N2,cell-free assay,,,0.5 µM,remaining signal,105%
CC(C)(O)[C@H]1CC[C@H](Nc2ccc3ncc(-c4cccc(C(F)(F)F)c4)n3n2)CC1,enzyme activity,inhibitor,,1 µM,remaining activity,83.6%
C[C@H](NC(=O)c1cnc2n1[C@](C)(Cc1ccc(C#N)cc1)C(=O)N2c1cc(Cl)c(F)c(Cl)c1)C(=O)NC1(c2ccccn2)CC1,cell-free assay,,competition with immobilised ligand,1 µM,remaining binding,100%
CC(C)(C)c1nc(-c2cccc(NS(=O)(=O)c3c(F)cccc3F)c2F)c(-c2ccnc(N)n2)s1,enzyme activity,inhibitor,radiometric,1 µM,remaining activity,97%
C#Cc1cccc(Nc2ncnc3cc(OCCOC)c(OCCOC)cc23)c1,cell-free assay,,,0.5 µM,remaining signal,94.2%
NS(=O)(=O)c1cc(NC(=O)Cc2ccccc2)ccc1Oc1cccc(Cl)c1,cell-free assay,,competition with immobilised ligand,1 µM,remaining binding,63%
CCCCNc1ncc2c(-c3ccc(F)cc3)nn(C[C@H]3CC[C@H](N)CC3)c2n1,target engagement in cells,inhibitor,chemoproteomics,20 mM,inhibition,4.9%
O=C(N1CCS(=O)(=O)CC1)N1C[C@H](c2ccc(OC(F)(F)F)cc2)C[C@H](c2nc(C3CC3)no2)C1,cell-free assay,,competition with immobilised ligand,1 µM,remaining binding,97%
Cc1cnc(NC2CCOCC2)nc1-n1cnc(C(=O)NC(CN)c2cc(F)cc(Cl)c2)c1 (stereo not drawn),enzyme activity,inhibitor,radiometric,1 µM,remaining activity,92%
